This is an account of results in ChEMBL document CHEMBL1138474, “Modulation of the transient receptor potential vanilloid channel TRPV4 by 4alpha-phorbol esters: a structure-activity study” (J Med Chem, 2009).

Test [1] has as its target Transient receptor potential cation channel subfamily V member 4 (Mus musculus) (UniProt Q9EPK8). In words: Activation of mouse wild type TRPV4 expressed in HEK293 cells assessed as increase in intracellular calcium concentration at 0.1 uM. The test is classed as cell-based. (Calcium assays in cells follow changes in intracellular calcium, usually with a dye or a luminescent sensor.)

Test [2] concerns the target Transient receptor potential cation channel subfamily V member 4 (Mus musculus, UniProt Q9EPK8, Y556A). Kind of test: Activation of mouse TRPV4 Y556A mutant expressed in HEK293 cells assessed as increase in intracellular calcium concentration. The class given is cell-based. In outline:
(§1)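 mTRPV4 (wild type or the Y556A, S557A or W586A TM3-4 mutant) in pCAGGS/Ires-GFP was transiently transfected into HEK293 cells and incubated overnight. GFP-positive cells on poly-L-lysine coverslips were loaded with 4 µM Fura-2 AM for 30 min at 37 °C and perfused with Krebs solution (1.5 mM CaCl2, pH 7.4). The 340/380 nm ratio (510 nm emission) gave ∆Fura-2 ratio. EC50 came from a Hill fit, >15 cells, three transfections.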

Test [3] concerns the target Transient receptor potential cation channel subfamily V member 4 (Mus musculus, UniProt Q9EPK8, W586A). In words: Activation of mouse TRPV4 W586A mutant expressed in HEK293 cells assessed as increase in intracellular calcium concentration. The class given is cell-based. A digest of the protocol:
as §1

Test [4] has as its target T1, Transient receptor potential cation channel subfamily V member 3 (Homo sapiens) (UniProt Q8NET8).
T1 sequence (whole entry): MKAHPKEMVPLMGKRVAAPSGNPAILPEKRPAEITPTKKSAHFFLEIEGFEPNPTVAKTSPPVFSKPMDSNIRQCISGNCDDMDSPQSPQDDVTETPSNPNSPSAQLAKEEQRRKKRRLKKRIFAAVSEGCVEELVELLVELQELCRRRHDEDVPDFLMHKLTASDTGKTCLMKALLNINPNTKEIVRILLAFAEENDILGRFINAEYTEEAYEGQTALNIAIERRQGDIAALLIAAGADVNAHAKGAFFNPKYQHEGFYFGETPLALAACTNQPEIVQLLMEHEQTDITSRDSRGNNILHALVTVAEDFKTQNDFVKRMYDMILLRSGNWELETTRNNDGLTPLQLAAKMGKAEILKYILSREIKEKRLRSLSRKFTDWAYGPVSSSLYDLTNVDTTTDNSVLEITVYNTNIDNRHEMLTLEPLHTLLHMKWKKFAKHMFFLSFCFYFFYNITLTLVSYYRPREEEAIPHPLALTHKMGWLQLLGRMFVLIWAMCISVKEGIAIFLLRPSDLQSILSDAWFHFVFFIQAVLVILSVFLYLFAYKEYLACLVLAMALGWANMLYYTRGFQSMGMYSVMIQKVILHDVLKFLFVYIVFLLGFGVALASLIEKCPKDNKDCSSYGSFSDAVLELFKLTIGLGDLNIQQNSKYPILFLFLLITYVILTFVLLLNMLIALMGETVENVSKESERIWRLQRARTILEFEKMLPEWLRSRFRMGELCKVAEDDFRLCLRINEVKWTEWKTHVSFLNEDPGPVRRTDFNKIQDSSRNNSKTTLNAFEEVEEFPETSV
Kind of test: Activation of TRPV3 expressed in HEK293 cells assessed as increase in intracellular calcium concentration. The class given is cell-based. In outline:
(§2)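 HEK293 cells grown in DMEM with 10% human serum at 37 °C/10% CO2 and transfected with the TRPV channel. Cells were loaded with 4 µM Fura-2 AM for 30 min at 37 °C and perfused with Krebs buffer (1.5 mM CaCl2, pH 7.4). Read-out is single-cell 340/380 nm fura-2 ratio imaging against nontransfected cells.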

The target in test [5] is Transient receptor potential cation channel subfamily V member 4 (Mus musculus) (UniProt Q9EPK8). In words: Activation of mouse wild type TRPV4 expressed in HEK293 cells assessed as increase in intracellular calcium concentration at 500 nM in presence of TRP antagonist ruthenium red.
Chain of Transient receptor potential cation channel subfamily V member 4 (Mus musculus) (Q9EPK8 whole entry): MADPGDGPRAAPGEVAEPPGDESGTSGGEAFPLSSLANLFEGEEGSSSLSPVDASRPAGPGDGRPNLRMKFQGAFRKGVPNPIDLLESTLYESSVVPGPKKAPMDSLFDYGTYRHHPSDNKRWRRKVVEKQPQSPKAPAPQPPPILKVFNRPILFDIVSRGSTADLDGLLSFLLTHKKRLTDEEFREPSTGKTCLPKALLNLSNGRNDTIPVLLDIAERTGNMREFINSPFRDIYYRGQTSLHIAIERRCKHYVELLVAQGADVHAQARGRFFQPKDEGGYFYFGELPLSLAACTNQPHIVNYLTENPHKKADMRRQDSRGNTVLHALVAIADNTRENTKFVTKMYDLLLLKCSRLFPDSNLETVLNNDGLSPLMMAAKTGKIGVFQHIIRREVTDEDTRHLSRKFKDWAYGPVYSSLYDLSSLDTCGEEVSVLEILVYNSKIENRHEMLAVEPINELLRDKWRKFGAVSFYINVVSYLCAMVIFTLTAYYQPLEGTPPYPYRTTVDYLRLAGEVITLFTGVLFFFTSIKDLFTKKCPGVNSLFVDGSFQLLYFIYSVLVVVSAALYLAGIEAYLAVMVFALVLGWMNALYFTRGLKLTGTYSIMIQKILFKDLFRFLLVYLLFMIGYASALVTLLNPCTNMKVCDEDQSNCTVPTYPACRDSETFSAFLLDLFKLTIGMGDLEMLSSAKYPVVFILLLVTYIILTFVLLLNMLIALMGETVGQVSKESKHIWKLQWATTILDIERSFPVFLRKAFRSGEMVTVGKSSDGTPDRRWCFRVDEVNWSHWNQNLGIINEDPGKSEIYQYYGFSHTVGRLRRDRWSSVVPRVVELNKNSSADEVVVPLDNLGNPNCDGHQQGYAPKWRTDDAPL
Test [6] shares this target. In words: Activation of mouse wild type TRPV4 expressed in HEK293 cells assessed as increase in intracellular calcium concentration at 500 nM.
Test [7] addresses Transient receptor potential cation channel subfamily V member 1 (Homo sapiens) (UniProt Q8NER1). In words: Activation of TRPV1 expressed in HEK293 cells assessed as increase in intracellular calcium concentration. The test is classed as cell-based. In outline: as §2
Test [8] deals with Transient receptor potential cation channel subfamily V member 4 (Mus musculus, UniProt Q9EPK8, S557A). Kind of test: Activation of mouse TRPV4 S557A mutant expressed in HEK293 cells assessed as increase in intracellular calcium concentration. The class given is cell-based. A digest of the protocol: as §1
Chain of Transient receptor potential cation channel subfamily V member 4 (Mus musculus, UniProt Q9EPK8, S557A) (Q9EPK8 whole entry S557A): as the sequence (Q9EPK8 whole entry) above, with S557A counted along it
In test [9] the test system is Transient receptor potential cation channel subfamily V member 4 (Mus musculus), Q9EPK8 [W586A]. Kind of test: Agonist activity at mouse TRPV4 W586A mutant expressed in HEK293 cells assessed as increase in intracellular calcium measured by fura-2 fluorescence ratio. The class given is functional, cell-based. A digest of the protocol:
(§3)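 HEK293 cells transiently transfected with W586A or Y556A mouse TRPV4 mutants alongside wild type. Dose-response by single-cell fura-2 Ca2+ imaging, read as ΔFura-2 ratio. More than 15 cells per point from three independent transfections. Hill fit used, significance set at p < 0.05.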

A further test has as its system HEK293. Kind of test: Effect on intracellular calcium level in non transfected HEK293 cells at >10 uM. The test is classed as functional, cell-based. Particulars: Homo sapiens. In outline:
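GFP-negative (untransfected) HEK293 cells from the same coverslips were imaged by fura-2 ratio. Compound was applied at concentrations above 10 µM.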

Test [10] deals with Transient receptor potential cation channel subfamily V member 4 (Mus musculus), Q9EPK8 [Y556A]. Kind of test: Agonist activity at mouse TRPV4 Y556A mutant expressed in HEK293 cells assessed as increase in intracellular calcium measured by fura-2 fluorescence ratio. The test is classed as functional, cell-based. In outline:
as §3

SMILES strings stand for the structures. Calls of active or inactive are those of the source. The calls are words filed in the database; no cut-off is given here.

Chain of Transient receptor potential cation channel subfamily V member 1 (Homo sapiens) (Q8NER1 whole entry): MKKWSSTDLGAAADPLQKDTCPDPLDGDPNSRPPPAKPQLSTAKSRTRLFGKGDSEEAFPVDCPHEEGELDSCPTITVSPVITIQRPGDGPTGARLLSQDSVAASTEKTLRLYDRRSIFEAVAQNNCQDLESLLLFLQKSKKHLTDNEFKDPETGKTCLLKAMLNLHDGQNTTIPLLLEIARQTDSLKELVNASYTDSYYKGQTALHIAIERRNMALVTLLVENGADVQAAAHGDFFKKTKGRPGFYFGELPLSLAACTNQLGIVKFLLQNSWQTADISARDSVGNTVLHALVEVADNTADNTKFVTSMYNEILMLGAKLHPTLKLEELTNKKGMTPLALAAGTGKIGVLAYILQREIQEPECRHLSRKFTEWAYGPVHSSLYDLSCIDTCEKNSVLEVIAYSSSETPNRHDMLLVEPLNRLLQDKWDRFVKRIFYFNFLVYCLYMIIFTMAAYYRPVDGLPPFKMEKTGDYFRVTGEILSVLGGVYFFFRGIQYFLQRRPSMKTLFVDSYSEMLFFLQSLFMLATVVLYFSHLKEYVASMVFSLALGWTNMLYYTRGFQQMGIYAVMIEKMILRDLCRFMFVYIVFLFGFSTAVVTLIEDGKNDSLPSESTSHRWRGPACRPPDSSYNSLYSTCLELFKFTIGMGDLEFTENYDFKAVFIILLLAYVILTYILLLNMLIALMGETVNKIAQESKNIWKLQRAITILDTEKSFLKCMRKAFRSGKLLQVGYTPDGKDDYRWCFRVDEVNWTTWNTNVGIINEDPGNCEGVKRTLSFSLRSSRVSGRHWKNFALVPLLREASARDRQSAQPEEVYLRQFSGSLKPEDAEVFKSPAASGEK
Chain of Transient receptor potential cation channel subfamily V member 4 (Mus musculus), Q9EPK8 [W586A] (Q9EPK8 whole entry W586A): as the sequence (Q9EPK8 whole entry) above, with W586A counted along it
Chain of Transient receptor potential cation channel subfamily V member 4 (Mus musculus, UniProt Q9EPK8, W586A) (Q9EPK8 whole entry W586A): as the sequence (Q9EPK8 whole entry) above, with W586A counted along it
Chain of Transient receptor potential cation channel subfamily V member 4 (Mus musculus, UniProt Q9EPK8, Y556A) (Q9EPK8 whole entry Y556A, the tested form may be a part): as the sequence (Q9EPK8 whole entry) above, with Y556A counted along it
Chain of Transient receptor potential cation channel subfamily V member 4 (Mus musculus), Q9EPK8 [Y556A] (Q9EPK8 whole entry Y556A): as the sequence (Q9EPK8 whole entry) above, with Y556A counted along it

As to `CCCCCCCCCC(=O)O[C@@H]1[C@@H](C)[C@]2(O)[C@@H]3C4C([C@H]2[C@@H]2C(C)(C)[C@]12OC(=O)CCCCCCCCC)C1(CO)C[C@H]3C(=O)C41C` (stereo partly specified), the outcome (in test [1]; in test [6]; in test [9]; with HEK293; in [10]) was Active. The EC50 (as a rule, the concentration giving half of the maximal effect) in test [2] stood at 9.36 µM; in [3], 3.64 µM; in [8], 0.24 µM. Also, the result in test [4], in [5] and in test [7] was inactive.
